Our source for the inhibition and IC50 values is ChEMBL document CHEMBL1126750, “Nonpeptide angiotensin II receptor antagonists. Synthesis and biological activity of benzimidazolecarboxylic acids” (J Med Chem, 1993).

A value given as a limit tells only on which side of the number the result lay.

The target of experiment [1] is T1, Angiotensin II receptor (Rattus norvegicus) (UniProt P29089+P25095+P35351). Kind of experiment: Percent inhibition of the Angiotensin-II (0.1ug/kg, iv) induced pressor response after 3 hours of administration (1 mg/kg po) in rats. The format is functional, organism-based. An outline of the steps:
(§1)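 Conscious male Sprague-Dawley rats dosed orally with test compound; pressor response to AII challenge (0.1 µg/kg iv) measured at 3 and 7 h after dosing and expressed as percent inhibition. Duplicate experiments, with n = 3 for some compounds; variation in % inhibition under 30%.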

Experiment [2] addresses T1, Angiotensin II receptor (Rattus norvegicus). Kind of experiment: Percent inhibition of the Angiotensin-II (0.1micro g/kg, iv) induced pressor response after 7 hours of administration (3 mg/kg po) in rats. The format is functional, organism-based. A digest of the protocol:
as §1

For experiment [3] the target is unchanged. Kind of experiment: Percent inhibition of the Angiotensin-II (0.1ug/kg, iv) induced pressor response after 3 hours of administration (3 mg/kg po) in rats. The format is functional, organism-based. An outline of the steps:
as §1

The target is the same in experiment [4]. Kind of experiment: Percent inhibition of the Angiotensin-II (0.1ug/kg, iv) induced pressor response after 7 hours of administration (1 mg/kg po) in rats. The class given is functional, organism-based. A digest of the protocol: as §1
The target of experiment [5] is T2, Type-1 angiotensin II receptor (Bos taurus, UniProt P25104).
T2 sequence (P25104 whole entry): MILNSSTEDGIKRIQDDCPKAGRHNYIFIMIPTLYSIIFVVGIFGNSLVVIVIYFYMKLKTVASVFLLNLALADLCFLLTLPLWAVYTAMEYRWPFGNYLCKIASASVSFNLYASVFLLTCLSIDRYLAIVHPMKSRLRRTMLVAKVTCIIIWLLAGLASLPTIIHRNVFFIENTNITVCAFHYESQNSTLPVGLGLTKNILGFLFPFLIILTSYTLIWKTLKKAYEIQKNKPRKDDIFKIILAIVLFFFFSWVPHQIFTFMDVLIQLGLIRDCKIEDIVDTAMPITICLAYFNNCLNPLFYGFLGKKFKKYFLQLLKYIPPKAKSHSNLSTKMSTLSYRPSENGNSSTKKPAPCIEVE
Kind of experiment: Inhibition of specific binding of [125 I ] Angiotensin-II (0.2 nM) to bovine adrenal cortex. The format is tissue-based.

Regarding `CCCNc1nc2cccc(C(=O)O)c2n1Cc1ccc(-c2ccccc2-c2nn[nH]n2)cc1`, the inhibition in experiment [1] stood at 46%; in experiment [2] it was 72%; in experiment [3] it was 73%; in experiment [4], 66%.

In turn, `CNc1nc2cccc(C(=O)O)c2n1Cc1ccc(-c2ccccc2-c2nnn[nH]2)cc1` gave a half-maximal inhibitory concentration (IC50) in experiment [5] of 170 nM.

`CCOc1nc2cccc(C(=O)O)c2n1Cc1ccc(-c2ccccc2C(=O)O)cc1`: in experiment [5], the half-maximal inhibitory concentration (IC50) is 190 nM. In addition, the inhibition in experiment [1] turned out to be 26%; in experiment [2], 49%; in experiment [3] it was 37%; in experiment [4], 44%.

`CCNc1nc2cccc(C(=O)O)c2n1Cc1ccc(-c2ccccc2-c2nnn[nH]2)cc1` registered an IC50 in experiment [5] of 62 nM.

In turn, `CCCc1nc2cccc(C(=O)O)c2n1Cc1ccc(-c2ccccc2-c2nn[nH]n2)cc1` returned an IC50 in experiment [5] of 170 nM. For the same molecule, the inhibition stood at 83% in experiment [1], 91% in experiment [2], 90% in experiment [3] and 69% in experiment [4].

`CCCCc1nc2cccc(C(=O)O)c2n1Cc1ccc(-c2ccccc2-c2nnn[nH]2)cc1` displayed an IC50 in experiment [5] of 550 nM.

As for `CSc1nc2cccc(C(=O)O)c2n1Cc1ccc(-c2ccccc2-c2nn[nH]n2)cc1`, the inhibition in experiment [1] was 100%; in experiment [2], 95%; in experiment [3], 100%; in experiment [4], 81%.

`CCOc1nc2cccc(C(=O)OC)c2n1Cc1ccc(-c2ccccc2-c2nnn[nH]2)cc1`: in experiment [5], the half-inhibitory concentration (IC50) stood at 66 nM.

With `CCCNc1nc2cccc(C(=O)O)c2n1Cc1ccc(-c2ccccc2-c2nnn[nH]2)cc1`, the IC50 in experiment [5] worked out at 39 nM.

In experiment [5], `CCCSc1nc2cccc(C(=O)O)c2n1Cc1ccc(-c2ccccc2-c2nnn[nH]2)cc1` gave a 50% inhibitory concentration (IC50) of 120 nM.

Take `CC(C)c1nc2cccc(C(=O)O)c2n1Cc1ccc(-c2ccccc2-c2nn[nH]n2)cc1`: the values for the inhibition in experiment [2] and in experiment [3] were 38% and 61%, respectively.

With `Cc1nc2cccc(C(=O)O)c2n1Cc1ccc(-c2ccccc2-c2nnn[nH]2)cc1`, the IC50 in experiment [5] worked out at 190 nM.

On to `CSc1nc2cccc(C(=O)O)c2n1Cc1ccc(-c2ccccc2-c2nnn[nH]2)cc1`, for which, in experiment [5], the IC50 came out at 120 nM.

Turning to `CCSc1nc2cccc(C(=O)OC)c2n1Cc1ccc(-c2ccccc2-c2nn[nH]n2)cc1`, the 50% inhibitory concentration (IC50) in experiment [5] is 440 nM.

As to `CCCCc1nc(Cl)c(CO)n1Cc1ccc(-c2ccccc2-c2nnn[nH]2)cc1`, the inhibition is 21% in experiment [1], 74% in experiment [2], 62% in experiment [3] and 34% in experiment [4].

Take `CSCc1nc2cccc(C(=O)O)c2n1Cc1ccc(-c2ccccc2-c2nn[nH]n2)cc1`: the IC50 in experiment [5] came to 150 nM. The inhibition was found to be 85% in experiment [1] and 44% in experiment [4].

`CCSc1nc2cccc(C(=O)O)c2n1Cc1ccc(-c2ccccc2-c2nnn[nH]2)cc1`: in experiment [5], the IC50 was found to be 170 nM.

`CCc1nc2cccc(C(=O)O)c2n1Cc1ccc(-c2ccccc2-c2nnn[nH]2)cc1` returned an IC50 in experiment [5] of 46 nM.

Take `CCOc1nc2cccc(C(=O)OC)c2n1Cc1ccc(-c2ccccc2-c2nn[nH]n2)cc1`: the inhibition worked out at 100% in experiment [1], 100% in experiment [2], 100% in experiment [3] and 90% in experiment [4].

For `CCCSc1nc2cccc(C(=O)O)c2n1Cc1ccc(-c2ccccc2-c2nn[nH]n2)cc1`, the inhibition stood at 100% in experiment [1], 76% in experiment [2], 88% in experiment [3] and 100% in experiment [4].

Turning to `CCOCc1nc2cccc(C(=O)O)c2n1Cc1ccc(-c2ccccc2-c2nn[nH]n2)cc1`, the inhibition is 63% in experiment [1] and 29% in experiment [4].

`COCCc1nc2cccc(C(=O)O)c2n1Cc1ccc(-c2ccccc2-c2nn[nH]n2)cc1`: the IC50 in experiment [5] amounted to 580 nM. The results for the inhibition in experiment [1] and in experiment [4] were 13% and 3%, respectively.

For `COCc1nc2cccc(C(=O)O)c2n1Cc1ccc(-c2ccccc2-c2nn[nH]n2)cc1`, in experiment [5], the concentration for half-maximal inhibition (IC50) turned out to be 250 nM. Moreover, the inhibition in experiment [1] worked out at 47%; in experiment [4] it was 33%.

Regarding `CCCOc1nc2cccc(C(=O)O)c2n1Cc1ccc(-c2ccccc2-c2nn[nH]n2)cc1`, the inhibition in experiment [1] is 87%; in experiment [2], 100%; in experiment [3] it was 100%; in experiment [4] it was 83%.

As for `COC(=O)c1cccc2nc(OC)n(Cc3ccc(-c4ccccc4-c4nnn[nH]4)cc3)c12`, in experiment [5], the IC50 was found to be 490 nM.

As to `COc1nc2cccc(C(=O)O)c2n1Cc1ccc(-c2ccccc2-c2nnn[nH]2)cc1`, the IC50 in experiment [5] stood at 32 nM.

Regarding `CCCOc1nc2cccc(C(=O)O)c2n1Cc1ccc(-c2ccccc2-c2nnn[nH]2)cc1`, in experiment [5], the concentration for half-maximal inhibition (IC50) was determined as 190 nM.

Take `CCCCNc1nc2cccc(C(=O)O)c2n1Cc1ccc(-c2ccccc2-c2nnn[nH]2)cc1`: the IC50 in experiment [5] was 650 nM.

For the molecule `COc1nc2cccc(C(=O)O)c2n1Cc1ccc(-c2ccccc2-c2nn[nH]n2)cc1`, the inhibition was 97% in experiment [1] and 80% in experiment [4].

In the case of `CCCCc1nc(Cl)c(CO)n1Cc1ccc(-c2ccccc2-c2nn[nH]n2)cc1` [LOSARTAN POTASSIUM], the half-maximal inhibitory concentration (IC50) in experiment [5] came out at 150 nM.

For `CCCOc1nc2cccc(C(=O)OCC)c2n1Cc1ccc(-c2ccccc2-c2nnn[nH]2)cc1`, the 50% inhibitory concentration (IC50) in experiment [5] was determined as 1000 nM.

`CCC(C)c1nc2cccc(C(=O)O)c2n1Cc1ccc(-c2ccccc2-c2nnn[nH]2)cc1` (stereo not given) gave a concentration for half-maximal inhibition (IC50) in experiment [5] of 3900 nM.

In experiment [5], `CCCCCc1nc2cccc(C(=O)O)c2n1Cc1ccc(-c2ccccc2-c2nnn[nH]2)cc1` displayed an IC50 of 560 nM.

On to `COC(=O)c1cccc2nc(OC)n(Cc3ccc(-c4ccccc4-c4nn[nH]n4)cc3)c12`, for which the figures for the inhibition in experiment [1] and in experiment [4] were 94% and 89%, respectively.

As to `COC(=O)c1cccc2nc(OCC(F)(F)F)n(Cc3ccc(-c4ccccc4-c4nn[nH]n4)cc3)c12`, the inhibition came to 36% in experiment [1] and 9% in experiment [4].

The molecule `CCSCc1nc2cccc(C(=O)O)c2n1Cc1ccc(-c2ccccc2-c2nnn[nH]2)cc1` returned a half-inhibitory concentration (IC50) in experiment [5] of 300 nM.

In turn, `CCOCc1nc2cccc(C(=O)O)c2n1Cc1ccc(-c2ccccc2-c2nnn[nH]2)cc1` had an IC50 in experiment [5] of 440 nM.

Molecule `O=C(O)c1cccc2nc(N3CCCCC3)n(Cc3ccc(-c4ccccc4-c4nnn[nH]4)cc3)c12` yielded an IC50 in experiment [5] above 1000 nM.

For the molecule `CCC(C)c1nc2cccc(C(=O)O)c2n1Cc1ccc(-c2ccccc2-c2nn[nH]n2)cc1` (stereo not given), the inhibition in experiment [1] came out at 6%; in experiment [2], 18%; in experiment [3], 15%; in experiment [4] it was 0%.

For the molecule `C=CCOc1nc2cccc(C(=O)OC)c2n1Cc1ccc(-c2ccccc2-c2nn[nH]n2)cc1`, the inhibition in experiment [1] is 14%; in experiment [4], 12%.

For the molecule `CCCCOc1nc2cccc(C(=O)OC)c2n1Cc1ccc(-c2ccccc2-c2nnn[nH]2)cc1`, in experiment [5], the IC50 is above 1000 nM.

On to `O=C(O)c1cccc2nc(N3CCOCC3)n(Cc3ccc(-c4ccccc4-c4nnn[nH]4)cc3)c12`, for which, in experiment [5], the half-inhibitory concentration (IC50) was above 1000 nM.

In the case of `O=C(O)c1cccc2nc(OCC(F)(F)F)n(Cc3ccc(-c4ccccc4-c4nn[nH]n4)cc3)c12`, the IC50 in experiment [5] turned out to be 580 nM. The inhibition was found to be 28% in experiment [1] and 7% in experiment [4].

For `CC(C)Cc1nc2cccc(C(=O)O)c2n1Cc1ccc(-c2ccccc2-c2nn[nH]n2)cc1`, the inhibition was -9% in experiment [1], 29% in experiment [2], 29% in experiment [3] and 13% in experiment [4].

As to `CCSc1nc2cccc(C(=O)O)c2n1Cc1ccc(-c2ccccc2-c2nn[nH]n2)cc1`, the inhibition in experiment [1] was 87%; in experiment [2], 97%; in experiment [3] it was 99%; in experiment [4], 90%.

Turning to `CC(C)c1nc2cccc(C(=O)O)c2n1Cc1ccc(-c2ccccc2-c2nnn[nH]2)cc1`, in experiment [5], the IC50 turned out to be 82 nM.

In turn, `COC(=O)c1cccc2nc(OCC(F)(F)F)n(Cc3ccc(-c4ccccc4-c4nnn[nH]4)cc3)c12` yielded an IC50 in experiment [5] above 1000 nM.

In turn, `CC(C)Cc1nc2cccc(C(=O)O)c2n1Cc1ccc(-c2ccccc2-c2nnn[nH]2)cc1` yielded an IC50 in experiment [5] of 3200 nM.

Consider `CC[S+]([O-])c1nc2cccc(C(=O)OC)c2n1Cc1ccc(-c2ccccc2-c2nn[nH]n2)cc1` (stereo not given), for which the IC50 in experiment [5] was above 1000 nM.

Turning to `O=C(O)c1cccc2nc(C3CC3)n(Cc3ccc(-c4ccccc4-c4nn[nH]n4)cc3)c12`, in experiment [5], the IC50 was 84 nM. In addition, the inhibition is 80% in experiment [1], 96% in experiment [2], 92% in experiment [3] and 88% in experiment [4].

In experiment [5], `CCN(C)c1nc2cccc(C(=O)O)c2n1Cc1ccc(-c2ccccc2-c2nnn[nH]2)cc1` displayed a 50% inhibitory concentration (IC50) above 1000 nM.

In experiment [5], `CSCCc1nc2cccc(C(=O)O)c2n1Cc1ccc(-c2ccccc2-c2nn[nH]n2)cc1` had a concentration for half-maximal inhibition (IC50) of 620 nM. In addition, the inhibition in experiment [1] and in experiment [4] was 10% throughout.

Take `C=CCOc1nc2cccc(C(=O)OC)c2n1Cc1ccc(-c2ccccc2-c2nnn[nH]2)cc1`: the IC50 in experiment [5] is 850 nM.

On to `CCSCc1nc2cccc(C(=O)O)c2n1Cc1ccc(-c2ccccc2-c2nn[nH]n2)cc1`, for which the inhibition in experiment [1] came out at 68%; in experiment [4], 57%.
